Source: ChEMBL document CHEMBL1138195, “Highly chiral muscarinic ligands: the discovery of (2S,2'R,3'S,5'R)-1-methyl-2-(2-methyl-1,3-oxathiolan-5-yl)pyrrolidine 3-sulfoxide methyl iodide, a potent, functionally selective, M2 partial agonist” (J Med Chem, 2006)

Assays:
[1] = target: T1, Muscarinic acetylcholine receptor M2 (Homo sapiens) (UniProt P08172); assay: Antagonist affinity at muscarinic M2 receptor in guinea pig atrium; assay type: functional, tissue-based; conditions: Cavia porcellus; Cardiac atrium; target entry is the homologue from another species
T1 sequence (whole entry): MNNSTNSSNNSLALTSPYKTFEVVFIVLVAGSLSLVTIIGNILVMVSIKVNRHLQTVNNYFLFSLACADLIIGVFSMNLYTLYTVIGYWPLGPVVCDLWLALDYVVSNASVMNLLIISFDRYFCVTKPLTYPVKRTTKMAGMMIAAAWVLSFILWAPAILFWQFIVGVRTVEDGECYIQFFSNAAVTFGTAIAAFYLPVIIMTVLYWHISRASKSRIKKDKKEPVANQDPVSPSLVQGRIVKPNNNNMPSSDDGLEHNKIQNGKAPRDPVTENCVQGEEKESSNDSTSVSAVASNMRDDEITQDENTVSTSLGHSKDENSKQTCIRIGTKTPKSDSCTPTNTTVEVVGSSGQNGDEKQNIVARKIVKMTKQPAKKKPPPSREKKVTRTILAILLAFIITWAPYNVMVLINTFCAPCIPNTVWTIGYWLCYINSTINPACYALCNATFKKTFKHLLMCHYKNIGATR
In short: (§1)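 Guinea pig left atria in PSS at 30 °C, paced by square-wave pulses (1 ms, 1 Hz, 5-10 V). Inotropic force recorded isometrically after 2 h equilibration, with cumulative dose-response curves to arecaidine propargyl ester as reference. Antagonists incubated 60 min after a 30 min wash, then the curve was repeated. Values given as pD2 with intrinsic activity, or as pKb.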

[2] = target: Muscarinic acetylcholine receptor M3 (Cavia porcellus) (UniProt Q8VH26); assay: Antagonist affinity at muscarinic M3 receptor in guinea pig ileum; assay type: functional, tissue-based
Chain of Muscarinic acetylcholine receptor M3 (Cavia porcellus) (Q8VH26 1-587): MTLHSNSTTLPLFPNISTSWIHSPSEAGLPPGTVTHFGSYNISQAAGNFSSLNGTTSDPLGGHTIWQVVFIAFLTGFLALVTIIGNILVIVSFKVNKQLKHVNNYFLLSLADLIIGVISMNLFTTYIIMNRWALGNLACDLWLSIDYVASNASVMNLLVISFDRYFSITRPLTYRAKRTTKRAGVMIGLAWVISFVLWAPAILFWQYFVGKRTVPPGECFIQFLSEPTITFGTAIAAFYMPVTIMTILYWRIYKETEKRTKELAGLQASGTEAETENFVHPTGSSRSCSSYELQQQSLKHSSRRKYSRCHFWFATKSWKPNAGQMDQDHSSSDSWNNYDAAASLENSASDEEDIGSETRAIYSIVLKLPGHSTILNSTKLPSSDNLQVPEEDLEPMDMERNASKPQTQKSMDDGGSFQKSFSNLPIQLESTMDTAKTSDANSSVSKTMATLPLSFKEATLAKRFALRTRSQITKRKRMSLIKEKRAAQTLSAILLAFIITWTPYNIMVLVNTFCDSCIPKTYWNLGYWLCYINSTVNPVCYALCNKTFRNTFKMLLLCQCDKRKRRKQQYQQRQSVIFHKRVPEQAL
In short: (§2)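 Isolated guinea pig tissue contractions, measured against arecaidine propargyl ester control curves. Agonists: cumulative dose-response curve after a 30 min wash, responses as % of the control maximum. Antagonists: 60 min incubation, then a new agonist curve. Parallel time-control tissues were run. Values expressed as pD2 (-log ED50) with intrinsic activity, or as pKb (-log Kb).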

[3] = target: T2, Muscarinic acetylcholine receptor M4 (Homo sapiens) (UniProt P08173); assay: Antagonist affinity at muscarinic M4 receptor in guinea pig lung strips; assay type: functional; conditions: Cavia porcellus, target entry is the homologue from another species; in short: as §2
T2 sequence (whole entry): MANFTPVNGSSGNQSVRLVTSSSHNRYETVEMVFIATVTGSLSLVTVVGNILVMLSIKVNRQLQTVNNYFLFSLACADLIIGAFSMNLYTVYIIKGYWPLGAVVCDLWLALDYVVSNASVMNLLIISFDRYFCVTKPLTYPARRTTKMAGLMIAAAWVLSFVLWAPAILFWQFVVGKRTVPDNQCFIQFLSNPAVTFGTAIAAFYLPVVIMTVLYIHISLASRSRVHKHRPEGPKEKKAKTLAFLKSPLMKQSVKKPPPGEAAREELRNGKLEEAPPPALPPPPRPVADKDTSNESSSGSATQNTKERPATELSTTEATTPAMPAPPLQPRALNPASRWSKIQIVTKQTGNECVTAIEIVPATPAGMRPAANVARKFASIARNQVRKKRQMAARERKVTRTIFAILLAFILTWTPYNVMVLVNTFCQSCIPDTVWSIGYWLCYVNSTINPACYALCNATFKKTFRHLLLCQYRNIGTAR

[4] = target: Muscarinic acetylcholine receptor M3 (Cavia porcellus) (UniProt Q8VH26); assay: Agonist potency at muscarinic M3 receptor in guinea pig ileum; assay type: functional, tissue-based; in short: as §2
[5] = target: T3, Muscarinic acetylcholine receptor M1 (Homo sapiens, UniProt P11229); assay: Binding affinity to cloned human muscarinic M1 receptor expressed in CHO cells; assay type: cell-based
T3 sequence (P11229 whole entry): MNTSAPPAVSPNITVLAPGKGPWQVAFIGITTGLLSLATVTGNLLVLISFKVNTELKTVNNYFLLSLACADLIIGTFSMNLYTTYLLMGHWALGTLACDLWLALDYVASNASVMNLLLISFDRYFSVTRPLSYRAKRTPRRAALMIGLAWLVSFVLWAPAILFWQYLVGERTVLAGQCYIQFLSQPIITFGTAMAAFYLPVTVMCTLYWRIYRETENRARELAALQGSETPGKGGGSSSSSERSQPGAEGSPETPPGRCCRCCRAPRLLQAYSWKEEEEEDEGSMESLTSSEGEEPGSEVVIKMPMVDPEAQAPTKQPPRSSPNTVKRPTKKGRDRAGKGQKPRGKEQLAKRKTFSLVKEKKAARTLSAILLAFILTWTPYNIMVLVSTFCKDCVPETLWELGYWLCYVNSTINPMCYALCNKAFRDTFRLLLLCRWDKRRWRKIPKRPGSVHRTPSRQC

[6] = target: Muscarinic acetylcholine receptor M3 (Homo sapiens, UniProt P20309); assay: Binding affinity to cloned human muscarinic M3 receptor expressed in CHO cells; assay type: cell-based
Chain of Muscarinic acetylcholine receptor M3 (P20309 whole entry): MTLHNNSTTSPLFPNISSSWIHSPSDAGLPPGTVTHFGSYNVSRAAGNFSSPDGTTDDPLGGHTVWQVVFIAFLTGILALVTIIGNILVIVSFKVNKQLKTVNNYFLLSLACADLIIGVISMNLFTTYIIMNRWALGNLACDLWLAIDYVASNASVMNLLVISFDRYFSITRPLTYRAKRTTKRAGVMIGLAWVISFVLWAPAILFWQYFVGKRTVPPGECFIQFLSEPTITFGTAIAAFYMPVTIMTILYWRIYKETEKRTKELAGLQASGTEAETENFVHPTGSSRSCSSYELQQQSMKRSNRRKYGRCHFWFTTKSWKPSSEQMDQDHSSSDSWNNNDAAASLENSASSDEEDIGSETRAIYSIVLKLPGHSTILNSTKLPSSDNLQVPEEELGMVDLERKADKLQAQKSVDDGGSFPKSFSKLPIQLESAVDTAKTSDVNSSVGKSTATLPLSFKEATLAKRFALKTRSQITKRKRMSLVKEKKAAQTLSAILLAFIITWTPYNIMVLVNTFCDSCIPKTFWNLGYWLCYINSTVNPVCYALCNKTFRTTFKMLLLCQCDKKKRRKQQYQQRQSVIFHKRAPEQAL

[7] = target: T4, Muscarinic acetylcholine receptor M2 (Homo sapiens, UniProt P08172); assay: Binding affinity to cloned human muscarinic M2 receptor expressed in CHO cells; assay type: cell-based
T4 sequence (P08172 whole entry): T1 sequence (whole entry)
In short: (§3)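 Membranes from CHO cells stably expressing human hm2, hm4 or hm5 receptors, at 70, 50 and 25 µg/mL protein respectively. 0.2 nM [3H]NMS displaced by unlabelled ligand for 120 min at room temperature, in 25 mM sodium phosphate with 5 mM MgCl2, pH 7.4. Rapid filtration, then scintillation counting. Mean of at least three experiments.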

[8] = target: T5, Muscarinic acetylcholine receptor M5 (Homo sapiens, UniProt P08912); assay: Binding affinity to cloned human muscarinic M5 receptor expressed in CHO cells; assay type: cell-based; in short: as §3
T5 sequence (P08912 whole entry): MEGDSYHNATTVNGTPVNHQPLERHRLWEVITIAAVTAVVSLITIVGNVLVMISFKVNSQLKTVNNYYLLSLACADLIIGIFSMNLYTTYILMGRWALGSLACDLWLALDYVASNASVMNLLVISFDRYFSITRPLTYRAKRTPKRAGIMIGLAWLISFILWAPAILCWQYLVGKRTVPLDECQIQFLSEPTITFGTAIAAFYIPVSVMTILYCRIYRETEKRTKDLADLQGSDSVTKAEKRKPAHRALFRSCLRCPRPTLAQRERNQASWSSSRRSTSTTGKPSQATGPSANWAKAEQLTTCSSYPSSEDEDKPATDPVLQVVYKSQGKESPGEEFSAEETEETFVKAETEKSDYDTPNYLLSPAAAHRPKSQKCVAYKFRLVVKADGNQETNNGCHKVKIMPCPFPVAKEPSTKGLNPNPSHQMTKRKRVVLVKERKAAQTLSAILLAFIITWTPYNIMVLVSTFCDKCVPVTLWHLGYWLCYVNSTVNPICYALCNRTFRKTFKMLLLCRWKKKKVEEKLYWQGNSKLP

[9] = target: T1, Muscarinic acetylcholine receptor M2 (Homo sapiens); assay: Agonist potency at muscarinic M2 receptor in guinea pig atrium; assay type: functional, tissue-based; conditions: Cavia porcellus; Cardiac atrium; target entry is the homologue from another species; in short: as §1
[10] = target: T6, Muscarinic acetylcholine receptor M4 (Homo sapiens, UniProt P08173); assay: Binding affinity to cloned human muscarinic M4 receptor expressed in CHO cells; assay type: cell-based; in short: as §3
T6 sequence (P08173 whole entry): T2 sequence (whole entry)

[11] = target: T7, Muscarinic acetylcholine receptor M1 (Homo sapiens) (UniProt P11229); assay: Antagonist affinity at muscarinic M1 receptor in rabbit vas deferens; assay type: functional, tissue-based; conditions: Oryctolagus cuniculus, target entry is the homologue from another species
T7 sequence (whole entry): T3 sequence (P11229 whole entry)
In short: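 Field-stimulated (0.1 ms, 2 Hz, 10-15 V), contractions recorded isometrically after 1 h equilibration. Cumulative dose-response curves against p-Cl-McN-A-343 reference. Antagonists incubated 60 min before the repeat curve. Reported as pD2 (-log ED50) with intrinsic activity, or as pKb.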

[12] = target: T1, Muscarinic acetylcholine receptor M2 (Homo sapiens); assay: Efficacy of agonist at muscarinic M2 receptor in guinea pig atrium as ratio of Ka/ED50; assay type: functional, tissue-based; conditions: Cavia porcellus; Cardiac atrium; target entry is the homologue from another species
In short: (§4)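 Functional affinity constants (Ka) obtained in the atrium and ileum preparations. Full agonists: Furchgott-Bursztyn method. Partial agonists: Waud method, comparing their concentration-response curves with arecaidine propargyl ester, with equieffective concentrations read graphically. Ka was then related to ED50.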

[13] = target: Muscarinic acetylcholine receptor M3 (Cavia porcellus) (UniProt Q8VH26); assay: Efficacy of agonist at muscarinic M3 receptor in guinea pig ileum as ratio of Ka/ED50; assay type: functional, tissue-based; in short: as §4

SMILES	pKb [1]	pKb [2]	pKb [3]	Activity [4]	Ki [5] [µM]	Ki [6] [µM]	Ki [7] [µM]	Ki [8] [µM]	Activity [9]	Ki [10] [µM]	pKb [11]	Ratio [12]	-logKa [4]	pD2 [4]	Ratio [13]	-logKa [9]	pD2 [9]
C[C@@H]1O[C@H]([C@@H]2CCCN2C)C[S@@+]1[O-]	< 5	< 5	< 5	0	> 100	> 100	> 100	> 100	0	> 100	< 5	–	–	–	–	–	–
C[C@@H]1O[C@H]([C@H]2CCC[N+]2(C)C)C[S@@+]1[O-]	–	–	< 5	1	> 100	> 100	9.33	> 100	0.58	> 100	< 5	12	4.87	5.58	7	5.11	6.11
C[C@H]1O[C@@H]([C@@H]2CCC[N+]2(C)C)C[S@+]1[O-]	< 5	< 5	< 5	0	> 100	> 100	77.6	> 100	0	> 100	< 5	–	–	–	–	–	–
C[C@H]1O[C@@H]([C@@H]2CCC[N+]2(C)C)C[S@@+]1[O-] (stereo in doubt; (-)-6) [listing 1 of 2 here]	< 5	< 5	< 5	0	–	–	–	–	0	–	< 5	–	–	–	–	–	–
C[C@H]1O[C@@H]([C@@H]2CCC[N+]2(C)C)C[S@@+]1[O-] (stereo in doubt; (-)-6) [listing 2 of 2 here]	–	–	–	–	> 100	> 100	28.8	> 100	–	> 100	–	–	–	–	–	–	–
C[C@H]1O[C@@H]([C@H]2CCCN2C)C[S@@+]1[O-]	–	–	–	–	> 100	> 100	> 100	> 100	–	> 100	–	–	–	–	–	–	–
C[C@H]1O[C@@H]([C@H]2CCCN2C)C[S@+]1[O-]	–	–	–	–	> 100	> 100	> 100	> 100	–	> 100	–	–	–	–	–	–	–
C[C@@H]1O[C@H]([C@H]2CCCN2C)C[S@@+]1[O-]	–	–	–	–	> 100	> 100	> 100	> 100	–	> 100	–	–	–	–	–	–	–
C[C@@H]1O[C@H]([C@@H]2CCC[N+]2(C)C)C[S@+]1[O-]	–	< 5	< 5	0	> 100	> 100	51.3	> 100	0.41	> 100	< 5	84	–	–	–	6.13	7.65
